From ChEMBL document CHEMBL3774372, “Design, physico-chemical properties and biological evaluation of some new N-[(phenoxy)alkyl]- and N-{2-[2-(phenoxy)ethoxy]ethyl}aminoalkanols as anticonvulsant agents” (Bioorg Med Chem, 2016) come the findings set out here.

Data set [1] can be described thus: Ratio of drug level in brain to plasma in CD1 mouse at 1 mg/kg, iv administered as single dose measured after 15 mins by LC/ESI-MS/MS analysis. Type of data set: ADME, organism-based. The note with it: brain and plasma, read-out: BPR.
The nature of data set [2]: Cmax in CD1 mouse brain at 12.92 mg/kg, ig measured up to 240 mins by LC/ESI-MS/MS analysis. Type of data set: ADME, organism-based. Details: dose 12.92 mg/kg, route […]. To be noted: po.
Data set [3] is described as follows: AUC (0 to infinity) in CD1 mouse brain at 12.92 mg/kg, ig measured up to 240 mins by LC/ESI-MS/MS analysis. The format is ADME, organism-based. Further details: dose 12.92 mg/kg, route […], time infinity. To be noted: po.
The subject of data set [4] is Mus musculus. Kind of data set: Cmax in CD1 mouse plasma at 12.92 mg/kg, ip measured up to 240 mins by LC/ESI-MS/MS analysis. The format is ADME, organism-based. To be noted: in vivo, 4 h. Further details: dose 12.92 mg/kg, route intraperitoneal.
Data set [5] is described as follows: Ratio of drug level in brain to plasma in CD1 mouse at 1 mg/kg, iv administered as single dose measured after 240 mins by LC/ESI-MS/MS analysis. The format is ADME, organism-based. The note with it: brain and plasma, read-out: BPR.
Data set [6] concerns Vibrio harveyi. The experiment in a line: Antimutagenic activity against Vibrio harveyi BB7XM assessed as inhibition of NQNO-induced mutagenicity after 48 hrs. The format is functional. A digest of the protocol: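 V. harveyi cultures grown exponentially to A600 0.1 at 30 °C, exposed to test compound for 15 min, then to NQNO, and grown on to A600 0.3–0.4. 5 × 10⁶ cells plated on BOSS agar with neomycin (100, final). Neomycin-resistant colonies counted after 48 h at 30 °C. Result given as % inhibition of NQNO mutagenicity; three independent repeats.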

For data set [7], the target named is hERG (KCNH2) (Homo sapiens, UniProt Q12809). Kind of data set: Displacement of [3H]astemizole from human recombinant ERG expressed in HEK293 cells at 10^-4 M. The format is cell-based. To be noted: HEK293 cells that express human recombinant ERG, probe [3H]astemizole.
Data set [8] in a line: MRT in CD1 mouse brain at 12.92 mg/kg, ig measured up to 240 mins by LC/ESI-MS/MS analysis. Type of data set: ADME, organism-based. To be noted: po.
Data set [9] has as its system Mus musculus. The experiment in a line: Analgesic activity in mouse assessed as reduction in AUC of formalin-induced licking time during acute phase at 13 mg/kg, ip relative to control. The format is functional. A digest of the protocol:
(§1)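 Formalin injected into a mouse hindlimb; total licking time taken as pain intensity. Compound given ip at 13 mg/kg as a suspension in 0.5% methylcellulose; vehicle-only animals served as controls.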

Data set [10] has as its system Mus musculus. Kind of data set: Half life in CD1 mouse plasma at 12.92 mg/kg, ig measured up to 240 mins by LC/ESI-MS/MS analysis. The format is ADME, organism-based. The note with it: in vivo, po, 4 h.
Data set [11] deals with Vibrio harveyi. The experiment in a line: Mutagenicity in Vibrio harveyi BB7 assessed as number of colonies after 48 hrs (reference value: 13 to 14 no_unit). The format is ADME, organism-based. The note with it: in vivo. A digest of the protocol:
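Vibrio harveyi mutagenicity test: test compound was added to exponentially growing cultures (A600 = 0.1, 30 °C) and grown to OD600 0.3–0.4. Then 5 × 10^6 cells were plated on BOSS agar with neomycin (final 100 µg/mL) and incubated 48 h at 30 °C. Neomycin-resistant colonies were counted. Triplicate; controls were water, DMSO and NQNO 40 ng/mL.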

Data set [12] is described as follows: Ratio of drug level in brain to plasma in CD1 mouse at 12.92 mg/kg, ip administered as single dose measured after 120 mins by LC/ESI-MS/MS analysis. Type of data set: ADME, organism-based. To be noted: brain and plasma, read-out: BPR.
Data set [13] can be described thus: MRT in CD1 mouse brain at 1 mg/kg, iv measured up to 240 mins by LC/ESI-MS/MS analysis. Type of data set: ADME, organism-based.
The nature of data set [14]: MRT in CD1 mouse plasma at 1 mg/kg, iv measured up to 240 mins by LC/ESI-MS/MS analysis. Type of data set: ADME, organism-based.
Data set [15] can be described thus: Absolute bioavailability in CD1 mouse plasma at 12.92 mg/kg, ig measured up to 240 mins by LC/ESI-MS/MS analysis. The format is ADME, organism-based. The note with it: po.
The nature of data set [16]: Ratio of drug level in brain to plasma in CD1 mouse at 1 mg/kg, iv administered as single dose measured after 60 mins by LC/ESI-MS/MS analysis. The note with it: brain and plasma, read-out: BPR. Type of data set: ADME, organism-based.
The subject of data set [17] is Mus musculus. The experiment in a line: Analgesic activity in mouse assessed as reduction in AUC of formalin-induced licking time during inflammatory phase at 13 mg/kg, ip relative to control. Type of data set: functional. The method in brief:
as §1

The nature of data set [18]: Ratio of drug level in brain to plasma in CD1 mouse at 12.92 mg/kg, ip administered as single dose measured after 30 mins by LC/ESI-MS/MS analysis. To be noted: brain and plasma, read-out: BPR. The format is ADME, organism-based.
Data set [19] concerns Mus musculus. Kind of data set: Half life in CD1 mouse plasma at 12.92 mg/kg, ip measured up to 240 mins by LC/ESI-MS/MS analysis. To be noted: in vivo, 4 h. Type of data set: ADME, organism-based.
Data set [20] in a line: Ratio of drug level in brain to plasma in CD1 mouse at 1 mg/kg, iv administered as single dose measured after 30 mins by LC/ESI-MS/MS analysis. Type of data set: ADME, organism-based. To be noted: brain and plasma, read-out: BPR.
A short description of data set [21]: Ratio of drug level in brain to plasma in CD1 mouse at 12.92 mg/kg, ig administered as single dose measured after 60 mins by LC/ESI-MS/MS analysis. To be noted: brain and plasma, po, read-out: BPR. The format is ADME, organism-based.
A short description of data set [22]: Ratio of drug level in brain to plasma in CD1 mouse at 12.92 mg/kg, ig administered as single dose measured after 15 mins by LC/ESI-MS/MS analysis. The format is ADME, organism-based. To be noted: brain and plasma, po, read-out: BPR.
The subject of data set [23] is Rattus norvegicus. The experiment in a line: Anticonvulsant activity in rat assessed as protection against maximal electric shock-induced seizures at 30 mg/kg, po measured after 0.5 hrs. Type of data set: functional, organism-based. A digest of the protocol:
(§2)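 Rats dosed ip or orally as 0.5% methylcellulose suspension; maximal electroshock at listed time. Protection = abolition of hindlimb tonic extension; 4 rats per group, scored protected/tested.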

Data set [24] concerns Mus musculus. The experiment in a line: Anticonvulsant activity in mouse assessed as protection against maximal electric shock-induced seizures at 10 mg/kg, ip measured after 0.5 hrs. The format is functional, organism-based. A digest of the protocol:
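Mice dosed ip with suspension in 0.5% methylcellulose; maximal electroshock applied at the listed time after dosing. Protection = abolition of hindlimb tonic extension component of seizure; reported as animals protected/animals tested.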

Data set [25] has as its system Rattus norvegicus. Kind of data set: Anticonvulsant activity in rat assessed as protection against maximal electric shock-induced seizures at 30 mg/kg, ip measured after 4 hrs. Type of data set: functional, organism-based. The method in brief: as §2
In data set [26] the test system is Mus musculus. Kind of data set: Anticonvulsant activity in mouse assessed as protection against 6 Hz psychomotor seizure at 50 mg/kg, ip after 0.5 hrs. Type of data set: functional, organism-based. A digest of the protocol: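 Suspension in 0.5% methylcellulose given ip to mice; corneal stimulation with 0.2 ms monopolar rectangular pulses at 6 Hz for 3 s from a constant current device, mice restrained then released to observation cage. Protected if normal exploratory behaviour resumed within 10 s of stimulation. Scored as protected/tested, 4 mice per group.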

The target in data set [27] is Neuropeptide Y receptor type 2 (Homo sapiens) (UniProt P49146). The experiment in a line: Displacement of [125I]peptide YY from neuropeptide Y2 receptor in human KAN-TS cells at 10^-5 M. The format is cell-based. A digest of the protocol: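 Radioligand binding screen run at a single test concentration of 10^-5 M. Each target used its stated receptor source (human recombinant CHO or HEK-293 cells, endogenous cell lines, or rat tissue membranes) with the listed radioligand.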

For data set [28], the system named is Rattus norvegicus. The experiment in a line: Anticonvulsant activity in pilocarpine-induced status epilepticus Sprague-Dawley rat model at 100 mg/kg, ip after 0.5 hrs during post stage 3 seizure. The format is functional, organism-based. The method in brief:
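Rats given pilocarpine 50 mg/kg ip and observed to first convulsive seizure (Racine stage 3–5, time zero); test drug then given ip in 0.5% methylcellulose. Efficacy = halting further stage 3–5 convulsive seizures; scored protected/tested, time after first stage 3 seizure.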

SMILES strings stand for the structures. The source made the active and inactive calls. The calls are words filed in the database; no cut-off is given here.

Sequence of Neuropeptide Y receptor type 2 (Homo sapiens) (P49146 whole entry): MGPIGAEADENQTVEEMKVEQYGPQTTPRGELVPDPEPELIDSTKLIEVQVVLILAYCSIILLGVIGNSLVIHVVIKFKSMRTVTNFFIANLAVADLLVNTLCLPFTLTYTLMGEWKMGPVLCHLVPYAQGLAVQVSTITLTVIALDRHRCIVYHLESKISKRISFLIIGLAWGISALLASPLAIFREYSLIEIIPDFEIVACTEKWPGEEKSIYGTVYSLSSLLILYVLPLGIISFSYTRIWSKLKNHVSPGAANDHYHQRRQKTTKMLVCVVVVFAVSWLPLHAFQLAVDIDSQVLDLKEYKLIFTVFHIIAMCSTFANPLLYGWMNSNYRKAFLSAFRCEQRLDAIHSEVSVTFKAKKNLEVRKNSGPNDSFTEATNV
Sequence of hERG (KCNH2) (Q12809 whole entry): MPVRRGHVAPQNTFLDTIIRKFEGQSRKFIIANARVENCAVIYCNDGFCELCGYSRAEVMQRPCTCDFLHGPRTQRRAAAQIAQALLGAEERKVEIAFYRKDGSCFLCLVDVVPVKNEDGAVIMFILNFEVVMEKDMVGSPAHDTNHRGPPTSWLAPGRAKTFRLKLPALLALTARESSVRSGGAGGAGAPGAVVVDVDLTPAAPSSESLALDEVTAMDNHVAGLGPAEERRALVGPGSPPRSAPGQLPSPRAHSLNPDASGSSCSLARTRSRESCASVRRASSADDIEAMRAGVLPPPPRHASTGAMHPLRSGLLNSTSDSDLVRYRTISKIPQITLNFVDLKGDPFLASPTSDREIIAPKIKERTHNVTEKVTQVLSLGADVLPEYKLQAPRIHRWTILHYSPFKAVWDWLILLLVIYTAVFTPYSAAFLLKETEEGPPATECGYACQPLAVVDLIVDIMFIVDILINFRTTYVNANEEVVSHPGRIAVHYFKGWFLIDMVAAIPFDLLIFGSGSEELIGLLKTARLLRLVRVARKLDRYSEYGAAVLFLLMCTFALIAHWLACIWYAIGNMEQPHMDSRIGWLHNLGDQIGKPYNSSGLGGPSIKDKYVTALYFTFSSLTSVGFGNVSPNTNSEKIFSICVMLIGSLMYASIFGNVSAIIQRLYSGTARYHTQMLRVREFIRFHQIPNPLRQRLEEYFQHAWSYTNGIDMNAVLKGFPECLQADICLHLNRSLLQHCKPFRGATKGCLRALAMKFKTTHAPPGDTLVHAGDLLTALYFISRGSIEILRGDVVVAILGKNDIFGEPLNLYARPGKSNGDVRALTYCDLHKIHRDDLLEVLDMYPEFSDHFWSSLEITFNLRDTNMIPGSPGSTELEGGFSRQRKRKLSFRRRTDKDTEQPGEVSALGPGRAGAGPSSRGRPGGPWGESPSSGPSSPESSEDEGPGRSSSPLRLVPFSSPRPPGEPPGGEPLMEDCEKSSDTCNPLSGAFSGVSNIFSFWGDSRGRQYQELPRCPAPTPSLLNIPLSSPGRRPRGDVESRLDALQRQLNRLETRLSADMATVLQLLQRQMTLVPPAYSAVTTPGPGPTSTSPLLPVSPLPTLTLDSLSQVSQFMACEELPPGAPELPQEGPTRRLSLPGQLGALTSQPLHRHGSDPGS

Regarding `Cc1cccc(C)c1OCCOCCN[C@H](C)CO.Cl`, the Kp at […] came out at 5.36 in [1] and 2.67 in data set [22]. The maximum concentration (Cmax) (in general, the peak of the concentration-time curve) in [2] worked out at 1640 ng/mL; in data set [4] it was 1190 ng/mL. The area under the curve AUC(0-inf) (as a rule, the area under the concentration-time curve extrapolated to infinity) in data set [3] was 1220 µg·h/mL. Besides, in [5], the Kp at 4 h came to 2.98. Further, the “inhibition (INH)” value in data set [6] amounted to 41%. In addition, the inhibition (as a rule, the relative decrease from the control value, in per cent) at 100 µM in data set [7] came out at 3.6%. The values for the MRT in data set [8], in data set [13] and in data set [14] were 73.8 min, 50.1 min and 55.6 min, respectively. Besides, the inhibition in vivo – broadly, the share of the control response that was lost under treatment – at 13 mg/kg in data set [9] turned out to be 54.9%; in data set [17] it was 81.1%. For the same compound, the t1/2 in data set [10] is reported as 29.1 min; in data set [19], 77.2 min. Also, in data set [11], the Activity was determined as 20. The Kp at 2 h in data set [12] stood at 2.86. In [15], the bioavailability (as a rule, dose-corrected exposure relative to a reference, in per cent) came to 2.98%. Besides, the Kp at 1 h in [16] is 3.58; in data set [21], 5.95. Further, the values for the Kp at 0.5 h in data set [18] and in data set [20] were 4.25 and 5.41, respectively.

As for `Cc1cccc(C)c1OCCOCCN[C@@H](C)CO`, the outcome in data set [23], in data set [24] and in data set [25] was inactive.

Consider `Cc1cccc(C)c1OCCOCCN[C@H](C)CO`, for which the result in data set [26] was Active. Also, in data set [27], the inhibition is -5.1%. The result in data set [28] was inactive.
